Measurements published in the array DNA melting data of Ke et al. (doi:10.1101/2024.01.08.574731).

Columns and labels:
[1] = melting temperature; fluorescence melt of hairpins on a sequencing array, two-state fit, raised by 9.35 °C to match UV melts; conditions: sodium 0.088 M
Summary of the method: (§1)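 Folding enthalpy and melting temperature come from bootstrapped two-state fits to Cy3 fluorescence of library hairpins carrying annealed Cy3 and quencher oligos on a sequenced MiSeq flow cell. Imaging was done in 50 mM Na-HEPES pH 8.0, 25 mM NaCl, stepping by 2.5 °C up to 60 °C, and signals were normalised to pre-quench Cy3 and to control constructs. Results of four replicates were combined by inverse variance, and fitted temperatures were raised by 9.35 °C to match UV melts.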

[2] = folding enthalpy; higher = less favourable; fluorescence melt of hairpins on a sequencing array, two-state fit; conditions: sodium 0.088 M
Summary of the method: as §1

Sequence	Tm [1] [°C]	folding enthalpy [2] [kcal/mol]
GTTCTAGGAAACTAGAGC (.(((((....))))).)	35.6	-24.7
CGCGGAAGCGTCCGCG ((((((....))))))	53.2	-13.4
GATCCAACTATGGATC ((((((....))))))	49.6	-39.6
GTTCTGGGAAACTAGAGC (.(((.(....).))).)	24.9	-8.92
GCATGTGGAAACGTATGC ((((..(....)..))))	41	-26.3
GTGCCCGGAAACGAGCAC ((((.((....)).))))	52.8	-41.2
GAACGCGGAAACACGTCC (.(((.(....).))).)	28.2	-20.1
GATCGACAGATCGATC ((((((....))))))	54.8	-16.1
GTCTGGGGAAACCCAGGC (.(((((....))))).)	55.5	-28.1
GATCTGCGAACAGATC ((((((....))))))	49.4	-33.5
GTACTGCGAAAGCATTAC (((.(((....))).)))	41.7	-22.5
GTAGTCGAAAGACTGTAC ((((((....)))..)))	32.1	-13.8
GTAAACTCGAAAGAGTAC (((..(((....))))))	31	-11.9
GACTTGCGAAAGCATGTC (((.(((....))).)))	55.8	-25.2
GATCGATTTGTCGATC ((((((....))))))	55.5	-41.5
GAGCCCCGAAAGGGCCTC (((.(((....))).)))	47.3	-14.6
GCAAGAGCGAAAGCTTGC (((..(((....))))))	51.9	-22.8
GTAAGTCCGAAAGGATAC (((..(((....))))))	25.9	-10.1
GATCTCCACGAGATC ((((((...))))))	53.6	-42
GCGGTAGGAAACTACCAC (.(((((....))))).)	44.1	-15.6
GCGGCAGTCCGC ((((....))))	59.7	-23.7
GCAACGCCGAAAGGCTGC (((..(((....))))))	47.8	-15.4
GCGGACACGAAAGTGCGC (((..(((....))))))	55.6	-26.1

Sequence	Tm [1] [°C]	folding enthalpy [2] [kcal/mol]
GCGATCTGTCGC ((((....))))	51.6	-33.5
GTATACCGAAAGGTCTAC (((.(((....))).)))	40.7	-22.4
GTCCACGAAAGTGACGAC ((((((....)))..)))	43.9	-20.4
GTTGGAGGAAACTCCAAC (((((((....)))))))	60.8	-36
GTCGTCGAAAGACGGGAC ((((((....)))..)))	41.4	-10.3
GATCGAGGCTTCGATC ((((((....))))))	57.9	-41.8
GGGTGCGGAAACGCACTC (.(((((....))))).)	59.4	-12
GCGTCTCAACGC ((((....))))	56.6	-20.3
GCTTCGGCGAAAGCCAGC (((..(((....))))))	40.2	-10.3
GCGCTGGGAAACCAGCAC (.(((((....))))).)	50.4	-11.9
GTTGGCGGAAACGCTAAC (((.(((....))).)))	53.1	-30.9
GATCGGTAGCCGATC ((((((...))))))	55.4	-42.2
GTCTGTCGAAAGACCGAC (((.(((....))).)))	47.7	-27.8
GCGAGGCTTCGC ((((....))))	66.7	-17.9
GCGTCGACGAAAGTCCGC (((..(((....))))))	49.7	-22.2
GCGAAACCTCGC ((((....))))	49.5	-19.9
GGTCTCCGAAAGGAACC (((.(((....))))))	45.2	-22.4
GCCCACGAAAGTGACGGC ((((((....)))..)))	49.6	-19.9
GACACCGCGAAAGCGGTC (((..(((....))))))	35.4	-6.65
GCAGTGCGAAAGCAGAGC ((..(((....)))..))	50.9	-11.6
GAGTTCCGAAAGGACCTC (((.(((....))).)))	47.2	-28.8
GAACGTGGAAACGCGTTC (((((.(....).)))))	53.8	-36.4
GAATACCGAAAGGTCTTC (((.(((....))).)))	36.7	-24.1

Sequence	Tm [1] [°C]	folding enthalpy [2] [kcal/mol]
GGCGGCGGAAACACCGCC (((((.(....).)))))	65.2	-21.9
GCCCATCGAAAGATGGC (((.(((....))))))	56.1	-14
GTGCGCGAAAGCGCTCAC ((((((....)))..)))	40.4	-7.75
GATATTGGAAACGATATC (((((.(....).)))))	36.2	-33
GCTCACCGAAAGGTTAGC (((.(((....))).)))	49.9	-31
GATCTGTCTCAGATC ((((((...))))))	49.3	-28.1
GAGGAAGGAAACTTTCTC (((.(((....))).)))	35.3	-28.9
GGGCCTGGAAACGGGCCC (((((.(....).)))))	68.9	-38.7
GCAAATGGAAACATTCGC ((.((((....)))).))	38.4	-28.5
GGAGTCGAAAGACTCTCC ((((((....)))..)))	51.6	-10.2
GTCTCCACGAAAGTGGAC (((..(((....))))))	32.2	-7.36
GCGGTTGCCGC ((((...))))	56.6	-21.2
GCGTGTCGAAAGACCCGC (((.(((....))).)))	58	-42
GATCCACCTCTGGATC ((((((....))))))	49	-33
GTTCGCGAAAGCGCAAC ((((((....))).)))	45.6	-13.9
GGTCCCCGAAAGGGTACC (((.(((....))).)))	53.3	-24.1
GCTGGTCGAAAGACAGC (((.(((....))))))	54.7	-27.3
CGGCTACGGAAACGTCCG (((..(((....))))))	36.6	-13.3
GGACAGCCGAAAGGCTCC (((..(((....))))))	31.2	-7.98
GACGGTGGAAACACTGTC (((.(((....))).)))	52.1	-45.8
GCTAGTGCGAAAGCAAGC (((..(((....))))))	39	-12.3
GGCAACCCGAAAGGGGCC (((..(((....))))))	55.4	-23.8
GGTATTGGAAACAATACC (((((((....)))))))	56.9	-43.7

Sequence	Tm [1] [°C]	folding enthalpy [2] [kcal/mol]
GTGATGCGAAAGCACCAC (((.(((....))).)))	54.2	-29.2
GGTTATGGAAACATAGCC ((.((((....)))).))	43.8	-31.1
CGAGCGGAAACGCAGTCG ((((((....)))..)))	38.1	-13.6
GACTTGGGAAACCGAGTC ((((.((....)).))))	49.5	-45.3
GGACAACGAAAGTTCTCC (((.(((....))).)))	31.3	-22.8
GGCACCGGAAACGGTACC ((.((((....)))).))	50.7	-22.5
GCTAGGCGAAAGCCGCGC ((..(((....)))..))	62	-16.9
GGAAGCGAAAGCTGTCC ((((((....))).)))	47.4	-14.5
GATCAAGGGTTTGATC ((((((....))))))	43	-26.2
GCAACTCGAAAGAGATGC (((.(((....))).)))	53.8	-40.1
GTAGCCGGAAACGGCTGC (.(((((....))))).)	60.9	-15.9
GCGTGCACACGC ((((....))))	68	-25.7
GATCCATAGATGGATC ((((((....))))))	51.2	-33.5
GGTGCTCGAAAGAGAACC (((.(((....))).)))	54.1	-48.3
GCCTTGCGAAAGCATCGC ((..(((....)))..))	51	-12.4
GATCTCTGGTGAGATC ((((((....))))))	52.4	-34.1
GTGGCGGCGAAAGCCCAC (((..(((....))))))	54	-15
GGCTTACGAAAGTAGGCC (((.(((....))).)))	60.1	-43.6
GCCAACGAAAGTTAGGGC ((((((....)))..)))	46.6	-23.5
GGCAGCGGAAACACCGCC (((.(.(....).).)))	34.9	-11.1
CGGTGCGGAAACGCCCG (((.(((....))))))	58	-30.8
GATCCTGGGTAGGATC ((((((....))))))	51.3	-33.4
GAGATTGGAAACAGTCTC ((((.((....)).))))	40.8	-27.4
